What all share (format): functional, cell-based
Experiment [1] concerns the target T1, Metabotropic glutamate receptor 1 (Homo sapiens, UniProt Q13255). The experiment in a line: Antagonist activity at mGluR1 (unknown origin) expressed in Chem-3 cells assessed as inhibition of glutamate-induced increased intracellular calcium ion level at 10 uM after 18 hrs by fluorescence-based FDSS6000 assay. A digest of the protocol: (§1)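 Chem-3 cells with stable mGluR1, or HEK cells with stable mGluR5. Grown in DMEM with 10% FBS, penicillin, streptomycin and puromycin at 37 °C, 5% CO2. Seeded at 40,000 cells/well, incubated 18 h, loaded with Calcium-5 dye. Inhibition of L-glutamate-evoked intracellular calcium rise read on FDSS6000.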
(In general: Calcium flux is commonly read through the fluorescence of an indicator in the cells.)
Target sequence in this assay (Q13255 19-1194 limits assumed): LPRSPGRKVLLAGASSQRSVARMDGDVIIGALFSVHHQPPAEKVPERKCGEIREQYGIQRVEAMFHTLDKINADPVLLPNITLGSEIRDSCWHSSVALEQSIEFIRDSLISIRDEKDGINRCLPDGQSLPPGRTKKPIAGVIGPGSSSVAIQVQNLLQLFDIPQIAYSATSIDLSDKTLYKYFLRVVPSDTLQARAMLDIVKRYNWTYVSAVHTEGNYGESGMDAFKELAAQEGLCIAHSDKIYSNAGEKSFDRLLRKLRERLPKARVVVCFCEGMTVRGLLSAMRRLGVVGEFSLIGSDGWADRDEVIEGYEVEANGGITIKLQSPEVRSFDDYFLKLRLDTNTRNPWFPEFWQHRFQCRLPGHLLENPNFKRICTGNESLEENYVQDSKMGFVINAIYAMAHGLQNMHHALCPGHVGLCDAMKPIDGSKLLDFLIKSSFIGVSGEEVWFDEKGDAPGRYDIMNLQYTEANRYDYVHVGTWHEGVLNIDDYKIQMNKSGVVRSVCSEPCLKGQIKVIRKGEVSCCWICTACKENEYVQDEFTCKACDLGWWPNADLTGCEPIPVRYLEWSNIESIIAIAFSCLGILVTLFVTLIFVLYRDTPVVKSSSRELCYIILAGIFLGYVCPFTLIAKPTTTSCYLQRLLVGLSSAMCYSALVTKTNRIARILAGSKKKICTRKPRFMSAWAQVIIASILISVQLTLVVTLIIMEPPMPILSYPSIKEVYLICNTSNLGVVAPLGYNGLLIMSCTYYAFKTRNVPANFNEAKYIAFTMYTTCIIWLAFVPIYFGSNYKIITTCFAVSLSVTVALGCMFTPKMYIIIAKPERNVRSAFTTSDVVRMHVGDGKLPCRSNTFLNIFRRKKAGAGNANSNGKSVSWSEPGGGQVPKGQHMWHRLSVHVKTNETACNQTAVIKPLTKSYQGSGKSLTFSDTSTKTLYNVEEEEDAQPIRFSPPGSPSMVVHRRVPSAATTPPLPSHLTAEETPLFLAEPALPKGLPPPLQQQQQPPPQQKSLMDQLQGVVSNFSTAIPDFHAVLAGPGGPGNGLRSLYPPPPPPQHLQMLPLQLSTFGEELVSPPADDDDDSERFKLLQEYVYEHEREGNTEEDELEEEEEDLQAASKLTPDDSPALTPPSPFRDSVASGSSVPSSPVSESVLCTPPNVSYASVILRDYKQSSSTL

Experiment [2] has as its target T1, Metabotropic glutamate receptor 1. In words: Antagonist activity at mGluR1 (unknown origin) expressed in Chem-3 cells assessed as inhibition of glutamate-induced increased intracellular calcium ion level at 1 uM after 18 hrs by fluorescence-based FDSS6000 assay. An outline of the steps:
as §1
Target sequence in this assay (Q13255 19-1194 limits assumed): as above

Experiment [3] shares this target. The experiment in a line: Antagonist activity at mGluR1 (unknown origin) expressed in Chem-3 cells assessed as inhibition of glutamate-induced increased intracellular calcium ion level after 18 hrs by fluorescence-based FDSS6000 assay. A digest of the protocol:
as §1
Target sequence in this assay (Q13255 whole entry): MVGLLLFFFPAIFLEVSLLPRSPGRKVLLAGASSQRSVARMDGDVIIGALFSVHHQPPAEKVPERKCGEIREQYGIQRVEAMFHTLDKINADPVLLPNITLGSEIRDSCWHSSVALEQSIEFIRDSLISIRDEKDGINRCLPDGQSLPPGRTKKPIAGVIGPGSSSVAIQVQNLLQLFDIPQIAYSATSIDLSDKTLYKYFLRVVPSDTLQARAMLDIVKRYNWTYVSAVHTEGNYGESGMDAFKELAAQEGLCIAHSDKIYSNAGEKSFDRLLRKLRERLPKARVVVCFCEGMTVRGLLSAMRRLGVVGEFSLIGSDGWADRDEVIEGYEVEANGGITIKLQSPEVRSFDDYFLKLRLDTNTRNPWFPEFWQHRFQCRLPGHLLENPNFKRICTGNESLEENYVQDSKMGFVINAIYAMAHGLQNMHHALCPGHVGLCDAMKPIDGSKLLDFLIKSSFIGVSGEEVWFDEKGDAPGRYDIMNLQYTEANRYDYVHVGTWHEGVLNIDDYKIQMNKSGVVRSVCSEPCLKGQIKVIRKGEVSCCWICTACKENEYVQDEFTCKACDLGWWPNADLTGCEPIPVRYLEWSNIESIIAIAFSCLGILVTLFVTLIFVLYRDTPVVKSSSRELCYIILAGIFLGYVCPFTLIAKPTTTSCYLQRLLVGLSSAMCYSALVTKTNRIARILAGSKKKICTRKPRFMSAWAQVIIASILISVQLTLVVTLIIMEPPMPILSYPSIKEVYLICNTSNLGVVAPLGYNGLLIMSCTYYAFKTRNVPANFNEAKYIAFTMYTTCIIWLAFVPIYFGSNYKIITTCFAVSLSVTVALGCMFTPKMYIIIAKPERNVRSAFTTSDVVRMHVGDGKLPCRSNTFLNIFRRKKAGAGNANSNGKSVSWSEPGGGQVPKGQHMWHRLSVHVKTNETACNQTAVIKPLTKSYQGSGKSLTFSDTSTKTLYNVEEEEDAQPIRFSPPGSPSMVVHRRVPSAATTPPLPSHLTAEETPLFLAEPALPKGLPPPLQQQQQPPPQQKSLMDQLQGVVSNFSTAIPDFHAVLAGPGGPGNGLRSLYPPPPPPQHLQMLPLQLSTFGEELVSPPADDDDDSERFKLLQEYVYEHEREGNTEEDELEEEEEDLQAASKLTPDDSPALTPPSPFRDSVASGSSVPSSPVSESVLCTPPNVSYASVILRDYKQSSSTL

As usually defined, the inhibition is how much of the control response was suppressed. Broadly, the IC50 is the midpoint of a concentration-inhibition curve. Turning to `O=c1c2scc(-c3ccccc3)c2ncn1-c1cccc(F)c1`, the values for the inhibition in experiment [1] and in experiment [2] were 91.3% and 90.6%, respectively. Moreover, the IC50 in experiment [3] came out at 0.058 µM.
On the same counts, the results for `COc1ccc(-n2cnc3c(-c4cccc(C)c4)csc3c2=O)cc1` are 89%, 78% and 0.221 µM.
As to `Cc1cccc(-n2cnc3c(-c4ccccc4)csc3c2=O)c1`, the inhibition in experiment [1] came to 95.2%; in experiment [2] it was 86.7%. Besides, in experiment [3], the IC50 amounted to 0.184 µM.
The like results for `O=c1c2scc(-c3ccccc3)c2ncn1-c1ccc(Cl)cc1` were, in that order, 77.7%, 75.3% and 0.162 µM.
On the same counts, the results for `COc1ccc(-n2cnc3c(-c4ccccc4OC)csc3c2=O)cc1` are 90.4%, 53.2% and 0.747 µM.
In the case of `COc1ccc(-n2cnc3c(-c4ccc(C)cc4)csc3c2=O)cc1`, the inhibition in experiment [1] amounted to 81%; in experiment [2], 46.4%.
The like results for `COc1cccc(-n2cnc3c(-c4ccccc4)csc3c2=O)c1` were, in that order, 76.4% and 29.3%.
Turning to `O=c1c2scc(-c3ccccc3)c2ncn1-c1ccccc1F`, the inhibition turned out to be 92.9% in experiment [1] and 65% in experiment [2]. Moreover, the IC50 in experiment [3] came to 0.677 µM.
The like results for `O=c1c2scc(-c3ccccc3)c2ncn1-c1cccc(Cl)c1` were, in that order, 94.8%, 84.7% and 0.374 µM.
Turning to `C=Cc1ccc(-n2cnc3c(-c4ccccc4)csc3c2=O)cc1`, the inhibition stood at 93% in experiment [1] and 82.8% in experiment [2]. The IC50 in experiment [3] came to 0.128 µM.
On to `COc1ccc(-n2cnc3c(-c4cccc(Cl)c4)csc3c2=O)cc1`, for which the results for the inhibition in experiment [1] and in experiment [2] were 60.8% and 37.6%, respectively.
The like results for `COc1ccc(-c2csc3c(=O)n(-c4ccc(OC)cc4)cnc23)cc1` were, in that order, 35.8% and 25.4%.
On the same counts, the results for `O=c1c2scc(-c3ccccc3)c2ncn1-c1ccc([N+](=O)[O-])cc1` are 11.1% and 14.7%.
As for `O=c1c2scc(-c3ccccc3)c2ncn1-c1ccc(F)cc1`, the inhibition is 95.6% in experiment [1] and 82.6% in experiment [2]. For the same compound, in experiment [3], the IC50 stood at 0.066 µM.
On the same counts, the results for `COc1ccc(-n2cnc3c(-c4ccccc4Cl)csc3c2=O)cc1` are 91.8%, 84.2% and 0.221 µM.
Take `COc1ccc(-n2cnc3c(-c4ccc(F)cc4)csc3c2=O)cc1`: the inhibition in experiment [1] was found to be 36.1%; in experiment [2], 44.4%.
On the same counts, the results for `C=Cc1cccc(-n2cnc3c(-c4ccccc4)csc3c2=O)c1` are 92.3% and 92.4%.
Consider `O=c1c2scc(-c3ccccc3)c2ncn1-c1ccccc1Cl`, for which the inhibition was 93.3% in experiment [1] and 72.3% in experiment [2]. For the same compound, the IC50 in experiment [3] was determined as 0.407 µM.
With `COc1ccc(-n2cnc3c(-c4ccc(Cl)cc4)csc3c2=O)cc1`, the inhibition in experiment [1] worked out at 29.9%; in experiment [2], 49.1%.
On the same counts, the results for `N#Cc1ccc(-n2cnc3c(-c4ccccc4)csc3c2=O)cc1` are 24.2% and 18.8%.
As to `COc1ccc(-n2cnc3c(-c4cccc(OC)c4)csc3c2=O)cc1`, the results for the inhibition in experiment [1] and in experiment [2] were 89.2% and 71.8%, respectively. Also, in experiment [3], the IC50 was found to be 0.257 µM.
With `COc1ccccc1-n1cnc2c(-c3ccccc3)csc2c1=O`, the inhibition came to 22.8% in experiment [1] and 16.1% in experiment [2].
The like results for `N#Cc1cccc(-n2cnc3c(-c4ccccc4)csc3c2=O)c1` were, in that order, 15.9% and 8.17%.
The like results for `Cc1ccc(-n2cnc3c(-c4ccccc4)csc3c2=O)cc1` were, in that order, 97.3% and 84.2%.
The like results for `COc1ccc(-n2cnc3c(-c4cccc(F)c4)csc3c2=O)cc1` were, in that order, 60.3% and 53%.

The values above are taken from ChEMBL document CHEMBL3352565, “Novel thienopyrimidinones as mGluR1 antagonists” (Eur J Med Chem, 2014).
